# Experimental data pooled from the literature.
# Compare with care: the assays were run in different laboratories.
Structure (SMILES),test system,conditions,concentration
Cc1noc(C)c1Cn1cc(N2C(=O)N(Cc3cccc(O)c3)C(C)(C)C2=O)cn1,"male Sprague-Dawley rat, plasma","oral, 100 mg/kg, 30 min, single dose",2.6 ng/mL
COc1ccc2c(=O)n(C)c(-c3ccccc3)nc2c1,"male Sprague-Dawley rat, lung","oral, 30 mg/kg, 30 min, single dose",27.5 ng/g
COc1cccc(-c2n[nH]c(SCc3ccccn3)n2)c1OC,"female Sprague-Dawley rat, plasma","intravenous, 1 mg/kg, 4.98 min, single dose",4780 ng/mL
CCOC(=O)[C@@]12C[C@@H]1[C@@H](n1ccc3c(NC)nc(C#Cc4ccc(Cl)s4)nc31)[C@H](O)[C@@H]2O,"male Sprague-Dawley rat, plasma","oral, 10 mg/kg, 4 h",23.5 ng/mL
COc1nc(-c2cc(C)c(N[C@@H](C)c3cc(F)cc(F)c3)nn2)ccc1-n1cnc(C)c1,"male Sprague-Dawley rat, CSF","oral, 25 mg/kg, 4 h, multiple doses, once daily",76.6 ng/mL
CCc1cc(-c2noc(-c3cc(OC)nc(C4CCCC4)c3)n2)cc(C)c1OC[C@@H](O)CO,"Wistar rat, plasma","oral, 0.3 mg/kg, 6 h, single dose",12.7 ng/mL
Cc1noc(C)c1Cn1cc(N2C(=O)CN(Cc3cccc(O)c3)C2=O)cn1,"male Sprague-Dawley rat, plasma","oral, 30 mg/kg, 2 h",16.5 ng/mL
Cc1ccc(-c2cc(C(F)(F)F)nn2-c2ccc(S(N)(=O)=O)cc2)cc1,"male Sprague-Dawley rat, plasma","oral, 20 mg/kg, 4 h",1500 nM
